Several values for one entry are separate records, joined by “and”; a condition that tells them apart may be missing. Equal entries are not always repeated.
Key:
TRPA1 [1] = biological target: TRPA1 (Mus musculus, UniProt Q8BLA8); experiment: Whole-cell patch clamp of AITC-induced TRPA1 currents in dissociated DRG neurons; format: cell-based; conditions: for Effect on TRPA1 currents: AITC (300 μM)-induced current; for IC50: read-out: TRPA1 IC50, TRPA1 current induced by AITC (300 μM), DRG neurons
CD1 mice [2] = experiment: Capsaicin-induced spontaneous pain; format: in vivo, mouse; conditions: capsaicin 1 μg; for Capsaicin-induced nocifensive behaviors: 10 ng intraplantar; for Capsaicin-induced pain: 10 μg intraplantar
TRPV1 [3] = format: cell-based, mouse; conditions: capsaicin 1 μM
CD1 mice [4] = experiment: AITC-induced spontaneous pain; format: in vivo, mouse; conditions: AITC 1 μg; for AITC-induced pain: 10 μg intraplantar; for AITC-induced nocifensive behaviors: 10 ng intraplantar
TRPV1 [5] = biological target: TRPV1 (Mus musculus, UniProt Q704Y3); format: cell-based; conditions: for IC50: read-out: TRPV1 IC50
TRPA1 [6] = experiment: AITC-induced sEPSC frequency increase in lamina II neurons of spinal cord slices; format: cell-based, mouse; conditions: AITC 300 μM
How it was run: (§1)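 Transverse L4–L5 spinal cord slices (400–600 μm) from CD1 mice aged 4–6 weeks, perfused with Krebs solution gassed with 95% O2/5% CO2 at 37°C. Whole-cell sEPSCs recorded from lamina IIo neurons held at −70 mV with K-gluconate internal solution at pH 7.4. Signals filtered at 2 kHz and digitized at 5 kHz. Frequency ratio taken against pretreatment baseline, with AITC at […]; n = 5–9 neurons.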

CD1 mice [7] = experiment: Carrageenan-induced inflammatory pain; format: in vivo, mouse; conditions: 10 ng intraplantar
CD1 mice [8] = experiment: Formalin test; format: in vivo, mouse; conditions: 0.01 ng intrathecal
CD1 mice [9] = experiment: CFA-induced persistent inflammatory pain; format: in vivo, mouse; conditions: 10 ng intrathecal, 3 days after CFA
CD1 mice [10] = experiment: Rota-Rod test of motor function; format: in vivo, mouse; conditions: 10 ng i.t., naive animals
[11] = tested on: lamina II neurons of spinal cord slices; experiment: Patch clamp of basal sEPSCs in lamina II neurons of spinal cord slices; format: cell-based, mouse; conditions: RvD2 alone, 1 ng/ml
How it was run: as §1

[12] = tested on: lamina II neurons of spinal cord slices; experiment: sEPSCs in spinal cord slices from CFA-inflamed mice; format: cell-based, mouse; conditions: 1 ng/ml; slices from CFA-inflamed mice (one day)
How it was run: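 CD1 mice received CFA intraplantar (20 μl, 1 mg/ml) and were sliced 1 d later. Slices were compared with ones from noninflamed mice. L4–L5 transverse slices (400–600 μm) were perfused with Krebs solution at 37°C. Whole-cell recording from lamina IIo neurons held at −70 mV. sEPSC frequency and amplitude measured with test compound at 1 ng/ml; n = 5 neurons.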

[13] = tested on: C-fiber-evoked field potentials in the dorsal horn; experiment: Spinal cord LTP of C-fiber-evoked field potentials in anesthetized mice; format: in vivo, mouse; conditions: 10 ng intrathecal, 2 h after LTP induction
How it was run: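 Mice under urethane (1.5 g/kg i.p.), laminectomy at T13–L1. Bipolar sciatic nerve stimulation; C-fiber field potentials recorded in ipsilateral L4–L5 dorsal horn at 100–300 μm depth. Test pulses (2× threshold, 0.5 ms) every 5 min for >40 min, then tetanus (5× threshold, 100 Hz, 1 s, four trains, 10 s apart). Test compound 10 ng i.t. via PE5 catheter 2 h post-induction; n = 5; two-way ANOVA.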

[14] = TRPV1 current induced by capsaicin (100 nM), DRG neurons
[15] = GDPβS 2.5 mM, 8 min, RvD2 1 ng/ml
[16] = PTX 0.5 μg/ml, 18 h, RvD2 1 ng/ml

TRPV1 (Mus musculus, UniProt Q704Y3), sequence (Q704Y3 whole entry): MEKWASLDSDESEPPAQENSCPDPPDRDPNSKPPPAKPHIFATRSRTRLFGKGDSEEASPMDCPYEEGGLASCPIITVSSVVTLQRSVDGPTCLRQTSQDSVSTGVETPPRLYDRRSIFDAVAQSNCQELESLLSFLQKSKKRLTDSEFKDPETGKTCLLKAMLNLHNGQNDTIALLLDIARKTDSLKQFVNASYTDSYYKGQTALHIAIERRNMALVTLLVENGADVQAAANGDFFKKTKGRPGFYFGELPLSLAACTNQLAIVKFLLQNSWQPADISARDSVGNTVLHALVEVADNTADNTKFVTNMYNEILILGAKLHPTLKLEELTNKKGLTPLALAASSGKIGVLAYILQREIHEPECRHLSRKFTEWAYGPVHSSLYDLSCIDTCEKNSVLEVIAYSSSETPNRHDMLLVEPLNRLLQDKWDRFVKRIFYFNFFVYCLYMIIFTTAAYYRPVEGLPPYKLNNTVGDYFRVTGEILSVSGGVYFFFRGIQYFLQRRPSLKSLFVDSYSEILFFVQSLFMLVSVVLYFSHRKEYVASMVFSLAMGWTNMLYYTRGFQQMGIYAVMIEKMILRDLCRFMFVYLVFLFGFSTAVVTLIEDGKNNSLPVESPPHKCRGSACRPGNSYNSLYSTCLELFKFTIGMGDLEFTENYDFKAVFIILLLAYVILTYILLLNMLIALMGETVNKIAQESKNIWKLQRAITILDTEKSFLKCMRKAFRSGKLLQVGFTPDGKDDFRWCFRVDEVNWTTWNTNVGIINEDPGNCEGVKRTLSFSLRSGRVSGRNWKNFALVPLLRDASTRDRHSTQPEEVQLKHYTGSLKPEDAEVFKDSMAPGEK
TRPA1 (Mus musculus, UniProt Q8BLA8), sequence (Q8BLA8 whole entry): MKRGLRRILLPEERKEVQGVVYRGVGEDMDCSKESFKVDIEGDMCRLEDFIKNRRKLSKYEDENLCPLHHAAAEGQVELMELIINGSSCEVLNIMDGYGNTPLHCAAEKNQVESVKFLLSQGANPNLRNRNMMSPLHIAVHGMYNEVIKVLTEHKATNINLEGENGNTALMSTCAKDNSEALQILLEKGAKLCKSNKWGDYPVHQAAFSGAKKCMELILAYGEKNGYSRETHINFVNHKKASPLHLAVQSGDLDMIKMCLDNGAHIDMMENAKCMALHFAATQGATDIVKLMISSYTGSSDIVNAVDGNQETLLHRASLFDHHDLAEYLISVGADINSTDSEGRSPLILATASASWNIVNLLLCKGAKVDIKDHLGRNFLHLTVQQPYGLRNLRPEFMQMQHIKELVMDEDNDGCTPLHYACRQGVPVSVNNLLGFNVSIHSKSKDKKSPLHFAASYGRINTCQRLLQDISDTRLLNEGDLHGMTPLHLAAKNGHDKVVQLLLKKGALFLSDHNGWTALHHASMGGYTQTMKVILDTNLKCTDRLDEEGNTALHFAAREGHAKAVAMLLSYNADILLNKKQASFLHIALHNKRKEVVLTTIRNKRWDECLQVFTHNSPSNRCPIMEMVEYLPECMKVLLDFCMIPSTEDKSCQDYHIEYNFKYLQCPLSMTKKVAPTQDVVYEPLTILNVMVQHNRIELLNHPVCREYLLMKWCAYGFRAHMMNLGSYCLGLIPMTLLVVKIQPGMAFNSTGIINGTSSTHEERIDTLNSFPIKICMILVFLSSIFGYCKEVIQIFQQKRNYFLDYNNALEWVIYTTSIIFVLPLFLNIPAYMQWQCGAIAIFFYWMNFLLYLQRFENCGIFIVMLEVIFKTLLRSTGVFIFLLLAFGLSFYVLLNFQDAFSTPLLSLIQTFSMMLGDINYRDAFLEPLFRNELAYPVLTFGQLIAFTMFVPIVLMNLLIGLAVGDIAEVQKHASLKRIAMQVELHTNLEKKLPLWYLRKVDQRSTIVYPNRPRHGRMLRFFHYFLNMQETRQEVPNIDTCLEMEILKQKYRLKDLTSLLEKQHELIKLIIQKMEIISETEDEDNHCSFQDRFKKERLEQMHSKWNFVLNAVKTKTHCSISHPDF

CC[C@@H](O)/C=C/C=C\C[C@@H](O)/C=C/C=C/C=C\[C@@H](O)CCCC(=O)O [RvE1, Resolvin E1]
Effect on TRPA1 currents (TRPA1 [1]): did not inhibit | Capsaicin-induced nocifensive behaviors (CD1 mice [2]): selectively inhibited | Capsaicin-induced sEPSC frequency increase (TRPV1 [3]; 1 ng/ml): selectively inhibited

CC/C=C\C/C=C\C/C=C\C/C=C\C/C=C\C/C=C\CCC(=O)O [DHA, docosahexaenoic acid, reference compound]
Effect on TRPA1 currents (TRPA1 [1]): without affecting | Capsaicin-induced pain (CD1 mice [2]): inhibited | AITC-induced pain (CD1 mice [4]): but not AITC-induced pain

CC/C=C\C[C@H](O)/C=C/C=C\C=C\C=C\[C@@H](O)[C@@H](O)C/C=C\CCC(=O)O [RvD1, Resolvin D1]
Effect on TRPV1 currents (TRPV1 [5]; even at high concentrations): no effect | IC50 (TRPV1 [5]; [14]): > 26.6 nM | IC50 (TRPA1 [1]): 9 nM and 8.5 nM | AITC-induced nocifensive behaviors (CD1 mice [4]): selectively inhibited | AITC-induced sEPSC frequency increase (TRPA1 [6]; 10 ng/ml): selectively inhibited

CC/C=C\C/C=C\C/C=C\C/C=C\C/C=C\CCCC(=O)O [EPA, eicosapentaenoic acid, reference compound]
Effect on TRPA1 currents (TRPA1 [1]): without affecting | Capsaicin-induced pain (CD1 mice [2]): inhibited | AITC-induced pain (CD1 mice [4]): but not AITC-induced pain

CC/C=C\C[C@H](O)[C@H](O)/C=C/C=C/C=C\C=C\[C@@H](O)C/C=C\CCC(=O)O [RvD2, Resolvin D2]
Inhibition of TRPV1 current under intracellular GDPβS (TRPV1 [5]; [15]): completely blocked | Effect on TRPV1 current after pertussis toxin pretreatment (TRPV1 [5]; [16]): could not alter | TRPV1 IC50 expressed (TRPV1 [5]; [14]): 0.04 ng/mL | IC50 (TRPV1 [5]; [14]): 0.1 ± 0.01 nM | Inhibition of TRPA1 current under intracellular GDPβS (TRPA1 [1]; [15]): completely blocked | Effect on TRPA1 current after pertussis toxin pretreatment (TRPA1 [1]; [16]): could not alter | IC50 (TRPA1 [1]): 2 nM and 2.1 nM | Capsaicin-induced nocifensive behaviors (CD1 mice [2]): significantly reduced | AITC-induced nocifensive behaviors (CD1 mice [4]): significantly reduced | CRG-induced heat hyperalgesia (CD1 mice [7]): largely prevented | CRG-induced mechanical allodynia (CD1 mice [7]): largely prevented | CRG-induced paw edema (CD1 mice [7]; data not shown): reduced | Antinociceptive action in formalin test (CD1 mice [8]): significant antinociceptive action | CFA-induced heat hyperalgesia (CD1 mice [9]): effectively reduced | Duration of reduction of CFA-induced heat hyperalgesia and mechanical allodynia (CD1 mice [9]): > 3 h | CFA-induced mechanical allodynia (CD1 mice [9]; data not shown): effectively reduced | Motor function in the Rota-rod test (CD1 mice [10]): Neither did this treatment affect | Basal sEPSC amplitude [11]: altered neither | Basal sEPSC frequency [11]: altered neither | Capsaicin-induced increase in sEPSC frequency (TRPV1 [3]; 0.1 and 1 ng/ml): does-dependently blocked | AITC-induced increase in sEPSC frequency (TRPA1 [6]; 0.1 and 1 ng/ml): does-dependently blocked | CFA-induced increase in sEPSC amplitude [12]: abolished | CFA-induced increase in sEPSC frequency [12]: abolished | LTP of C-fiber-evoked field potentials [13]: completely reversed

From publication PMC3242808 (The Journal of neuroscience : the official journal of the …, 2011)
